Screens (PubChem BioAssay)
LYPLA2 counter: LYPLA2 inhibitors, primary screen, counter-screen for PME1 inhibitor project, biochemical, fluorescence polarization, FP-Rh probe ABPP | Acyl-protein thioesterase 2 (Homo sapiens), O95372 | recombinant LYPLA2 | inhibition, % at 5.9 µM | hit rate 0.38% among 320,000;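 active = inhibition above the screen-wide mean plus 3 SD, limit set per campaign, cut at about 26% in these data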
Target sequence (O95372 whole entry, looked up): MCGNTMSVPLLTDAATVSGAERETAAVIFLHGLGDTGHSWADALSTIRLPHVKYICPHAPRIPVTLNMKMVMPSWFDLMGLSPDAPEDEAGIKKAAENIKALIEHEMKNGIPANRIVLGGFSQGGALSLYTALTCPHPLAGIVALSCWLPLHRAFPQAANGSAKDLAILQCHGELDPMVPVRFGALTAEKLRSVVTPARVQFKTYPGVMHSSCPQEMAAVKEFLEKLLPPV
Fam108B inh: mouse Fam108B serine hydrolase inhibitors, primary screen, counter-screen for RBBP9 inhibitor project, biochemical, fluorescence polarization; recombinant Fam108B, FP-Rh probe fluorescence polarization; inhibition, % at 9.51 µM; hit rate 0.33% among 300,000; AID 1947, 2009;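 active = inhibition above the screen mean inhibition plus 3 SD, computed separately per campaign, cut at about 18% in these data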;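 note: inhibitors lower polarization as less probe binds the enzyme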
LYPLA1 counter: LYPLA1 inhibitors, primary screen, counter-screen for PME1 inhibitor project, biochemical, fluorescence polarization, FP-Rh probe ABPP; Acyl-protein thioesterase 1 (Homo sapiens), O75608; recombinant LYPLA1; inhibition, % at 5.9 µM; hit rate 0.16% among 320,000;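 active = inhibition above the mean of all tested compounds plus 3 SD, set per campaign, cut at about 14% in these data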;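 note: inhibitors block serine hydrolase probe labeling of LYPLA1 so polarization falls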
Target sequence (O75608 whole entry, looked up): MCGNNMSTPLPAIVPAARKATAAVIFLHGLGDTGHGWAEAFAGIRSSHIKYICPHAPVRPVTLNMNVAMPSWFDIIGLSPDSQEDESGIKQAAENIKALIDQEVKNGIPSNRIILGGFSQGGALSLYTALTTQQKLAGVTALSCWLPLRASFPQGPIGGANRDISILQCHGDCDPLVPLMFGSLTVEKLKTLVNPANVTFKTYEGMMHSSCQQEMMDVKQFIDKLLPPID
PAD4 FP inh: human PAD4 inhibitors, primary screen, biochemical, fluorescence polarization, 1536-well format | Protein-arginine deiminase type-4 (Homo sapiens), Q9UM07 | recombinant PAD4, RCA probe fluorescence polarization | inhibition, % at 6.36 µM | hit rate 0.41% among 330,000 | AID 485272, 2010;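 active = percent inhibition above a cutoff equal to the mean of all tested compounds plus 3 SD, cut at about 15% in these data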
PME-1 primary: PME-1 inhibitors via competitive probe labeling, primary screen, biochemical, fluorescence polarization, FP-Rh probe, HTS | AID 2130, 2009 | Protein phosphatase methylesterase 1 (Homo sapiens), Q9Y570 | inhibition, % at 5.9 µM | hit rate 0.53% among 320,000 | recombinant PME-1;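 active = inhibition above the campaign mean of all compounds plus 3 SD, cut at about 26% in these data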;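 note: competitive labeling of PME-1 active site by serine hydrolase directed probe; inhibitors block probe labeling so polarization falls and inhibition rises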
RBBP9 inhibitor: human RBBP9 inhibitors, primary screen, biochemical, fluorescence polarization, FP-Rh probe, HTS; Serine hydrolase RBBP9 (Homo sapiens), O75884; recombinant RBBP9; inhibition, % at 7.94 µM; hit rate 0.2% among 220,000; AID 1515, 2009;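 active = inhibition above the campaign mean of all tested compounds plus 3 SD, cut at about 14% in these data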
Target sequence (O75884 whole entry, looked up): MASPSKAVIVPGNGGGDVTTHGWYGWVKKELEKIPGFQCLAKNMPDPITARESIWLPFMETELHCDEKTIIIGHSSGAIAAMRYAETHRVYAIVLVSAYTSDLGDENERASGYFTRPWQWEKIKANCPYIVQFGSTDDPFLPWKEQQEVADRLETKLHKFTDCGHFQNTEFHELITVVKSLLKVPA
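Test system: recombinant human RBBP9. Quantity: 2.5 µM RBBP9 dispensing solution, before mixing. Detection: FP readout at 525/598 nm. Reagent: Serine-hydrolase probe FP-Rh, 375 nM pre-mixing. Measure: % inhibition. Control set: DMSO-treated enzyme wells and wells lacking RBBP9. Buffer or medium: Tris-NaCl-Pluronic buffer, pH 8.0. Times: preincubation 30 min plus labeling 45 min at 25 °C.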
PAD4 confirm: human PAD4 inhibitors, confirmation, biochemical, fluorescence polarization; shares compounds with PAD4 FP inh; recombinant PAD4, RCA probe fluorescence polarization; hit rate 28% among 1,200; inhibition, % at 6.36 µM; AID 488796, 2010;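 active = mean inhibition across replicates above the hit cutoff set by the earlier primary screen, cut at about 15% in these data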;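 note: inhibitors block active-site labeling by the probe so polarization falls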
Of the large screens only hits and unclear results are named; the others gave an inactive call (follow-up assays come after a bar, where shown). Sampled rows, rich in hits. Any-hit rate of the full collection: about 1.3%.

C(=Nc1ccc(Nc2ccccc2)cc1)c1ccc2ccccc2c1	PAD4 FP inh 24 | PAD4 confirm inactive
O=S(=O)(c1ccc(-c2csc(Nc3ccc(F)cc3)n2)cc1)N1CCCC1	none
CCOc1ncccc1C(=O)Nc1cc(S(=O)(=O)N2CCOCC2)ccc1OCC(F)(F)F	none (no result: LYPLA2 counter, Fam108B inh, LYPLA1 counter, PME-1 primary, RBBP9 inhibitor)
COc1ccc2[nH]c(=O)cc(C(=O)O)c2c1	none
COc1ccc(CNC(=O)/C(C#N)=C2\N=C(NC(=O)c3cccs3)c3ccccc32)cc1	none
CCC(CN(C)C)Oc1cc(NCc2ccccc2)c2ncn(C(C)C)c2c1 (stereo not drawn)	PAD4 FP inh 38 (no result: LYPLA2 counter, Fam108B inh, LYPLA1 counter, PME-1 primary, RBBP9 inhibitor) | PAD4 confirm inactive
Cc1nn(-c2cccc(Cl)c2)c2c1C(c1ccncc1)C(C#N)=C(N)O2 (stereo not drawn)	PAD4 FP inh 34 | PAD4 confirm inactive
COc1ccccc1N=Cc1c(C)[nH]n(-c2ccc(C)cc2C)c1=O	none
COc1ccc(CCNC(=O)c2c[nH]c3ccc(F)cc3c2=O)cc1OC	PAD4 FP inh 83 (no result: RBBP9 inhibitor) | PAD4 confirm inactive
Fc1ccc(-c2nnn3c2nc(NCc2ccccc2)c2ccccc23)cc1	none
O=C(N/N=C\c1ccc(-c2ccccc2[N+](=O)[O-])o1)C1COc2ccccc2O1 (stereo not drawn)	PAD4 FP inh 29 | PAD4 confirm inactive
Cc1cccc(N2C(=O)c3cccc4c(N)ccc(c34)C2=O)c1	PAD4 FP inh 27 (no result: RBBP9 inhibitor) | PAD4 confirm 22
Cc1ccc(S(=O)(=O)N2CCCCC2)cc1NC(=O)COC(=O)C1=COCCO1	none
Cc1ccc([N+](=O)[O-])cc1NC(=O)c1cccnc1	none (no result: RBBP9 inhibitor)
CN(C)c1ccc(C=Nc2ccc(N(C)C)cc2)cc1	PAD4 FP inh 32 | PAD4 confirm inactive
N#CC(C#N)=C1C=C2C=C(N3CCCCC3)CCC2CC1 (stereo not drawn)	PAD4 FP inh 49 | PAD4 confirm 21
CN(C)c1ccc(S(=O)(=O)NCC(=O)NCc2ccccc2)cc1[N+](=O)[O-]	none (no result: RBBP9 inhibitor)
CC(=O)Nc1ccc(SCC(=O)c2ccc(Br)s2)cc1	PAD4 FP inh 35 (no result: RBBP9 inhibitor) | PAD4 confirm inactive
CCCOc1cc(N(CC)CC)ccc1/C=C(/C#N)c1nc2ccc(C)cc2[nH]1	none
CCOC(=O)c1cnc(SCC(=O)NCc2cccs2)nc1N	none
CCN(CC)CCn1c2c(c(SCC(=O)Nc3nc4ccc(C)cc4s3)nc1=O)CCC2	none (no result: RBBP9 inhibitor)
COc1cccc(N(C(=O)Cn2nnc(-c3cccs3)n2)C(C(=O)NC2CCCCC2)c2ccncc2)c1 (stereo not drawn)	none
CCN(CC)c1nc(N)nc(NS(=O)(=O)c2ccc(Cl)cc2)n1	PAD4 FP inh 27 | PAD4 confirm inactive
Cc1ccc(F)cc1NC(=S)NCCc1ccccc1	none
NS(=O)(=O)c1cccc(NC(=O)CC23CC4CC(C2)CC(CC(=O)Nc2cccc(S(N)(=O)=O)c2)(C4)C3)c1	none (no result: RBBP9 inhibitor)
Cc1[nH][nH]c(=O)c1C(c1ccc(-c2ccccc2C(=O)O)o1)c1c(C)[nH][nH]c1=O	PAD4 FP inh 51 | PAD4 confirm inactive
COc1ccccc1/C=C1/C(=O)N(c2ccccc2)N=C1C	PAD4 FP inh 48 (no result: RBBP9 inhibitor) | PAD4 confirm inactive
N#Cc1c(NC(=S)NC(=O)c2ccccc2)sc2c1CCC2	none
COc1ccccc1CC1(C)NC(=O)N(CC(=O)Nc2cc(C)on2)C1=O (stereo not drawn)	none
COc1cc(SC#N)ccc1N=Cc1c(C)[nH]n(-c2ccc(C)cc2C)c1=O	PAD4 FP inh 22 | PAD4 confirm 36
O=C(COC(=O)c1ccc([N+](=O)[O-])s1)c1ccc[nH]1	PAD4 FP inh 25 (no result: LYPLA2 counter, Fam108B inh, LYPLA1 counter, PME-1 primary, RBBP9 inhibitor) | PAD4 confirm inactive
COc1cccc(C(C[N+](=O)[O-])c2c(C)[nH]n(-c3ccccc3)c2=O)c1 (stereo not drawn)	PAD4 FP inh 35 (no result: RBBP9 inhibitor) | PAD4 confirm inactive
CC1(C)N([O-])c2cc([N+](=O)[O-])ccc2[N+]1=O	PAD4 FP inh 30 | PAD4 confirm 15
O=C1c2ccc3c4c(ccc(c24)C(=O)N1c1cccc(O)c1)C(=O)N(c1cccc(O)c1)C3=O	PAD4 FP inh 18 | PAD4 confirm 38
NS(=O)(=O)c1ccc(CCNC(=O)CN2C(=O)COc3ccc(S(=O)(=O)N4CCCC4)cc32)cc1	none (no result: RBBP9 inhibitor)
O=C(CNC(=O)c1ccc(S(=O)(=O)N2CCCC2)cc1)N/N=C/c1ccc(Cl)cc1	none
CCOc1ccccc1C(=O)NCC(=O)NCCCc1ccccc1	PAD4 FP inh 62 | PAD4 confirm inactive
c1ccc(CSc2ncnc3ccccc23)cc1	none
O=C(O)/C=C\c1cc2c(cc1[N+](=O)[O-])OCO2	none
Cc1cc2cc(CNS(=O)(=O)c3ccccc3)ccc2n1C	PAD4 FP inh 18 | PAD4 confirm inactive
Cn1c(N/N=C/c2cc3ccccc3nc2Cl)nc2ccccc21	none
CC(C)CC(C(=O)O)N1C(=O)C2C3CC(C2C1=O)C1C(c2ccccc2)c2sc(=O)[nH]c2SC31 (stereo not drawn)	none
O=C(O)c1ccccc1SSc1ccccc1C(=O)O	PAD4 FP inh 45 (no result: RBBP9 inhibitor) | PAD4 confirm 38
Cc1cc([N+](=O)[O-])nn1CCCC(=O)Nc1cc(Oc2ccccc2)cc([N+](=O)[O-])c1	none
COCCN=c1scc(-c2ccc3c(c2)NC(=O)CO3)n1/N=C(\C)c1ccc(O)cc1	none
COc1ccc(-c2[nH]n(-c3ccc([N+](=O)[O-])cc3)c(=O)c2C=NCc2ccc(F)cc2)cc1	none
Cc1ccccc1C(=O)Nc1ccnn1C1CCN(Cc2ccc(CO)o2)CC1	none (no result: RBBP9 inhibitor)
CCCCCN1N=C(C)CC1=O	PAD4 FP inh 22 | PAD4 confirm inactive
CC1CC(C)CN(CCCNC(=O)CN2C(=O)c3cccnc3Oc3ccc(Cl)cc32)C1 (stereo not drawn)	none (no result: RBBP9 inhibitor)
COC(=O)c1cccc(NC(=O)CSc2nnc(-c3ccco3)o2)c1	none (no result: RBBP9 inhibitor)
CC(C)CNc1nnnc2c1sc1nc(N3CCOCC3)c3c(c12)CC(C)(C)SC3	PAD4 FP inh 27 | PAD4 confirm inactive
COCCCNc1nc2c(-c3ccc(Cl)cc3)nnn2c2ccccc12	none
Nc1ccccc1O	PAD4 FP inh 15 (no result: Fam108B inh, RBBP9 inhibitor) | PAD4 confirm inactive
CCCCC(CCC(=O)Nc1nccs1)C(=O)O (stereo not drawn)	none
COC(=O)c1ccccc1NC(=O)C1CCN(c2ncnc3c2nc2n3CCCCC2)CC1	none (no result: RBBP9 inhibitor)
Cc1cccc(N2CCN(C(=O)c3ccc(NC(=O)CC4SC(N5CCCC5)=NC4=O)cc3)CC2)c1C (stereo not drawn)	none (no result: LYPLA2 counter, Fam108B inh, LYPLA1 counter, PME-1 primary, RBBP9 inhibitor)
